Measurements: ChEMBL document CHEMBL3588785 (J Med Chem, 2015)
In brackets after ≈: the same amount, converted by molar mass. Activity calls are given as the source filed them. The rule behind the calls is not given here.

Experiments:
[1] = 1-Octanol-aqueous phosphate buffer partition coefficient, logD of the compound at pH 7.4; type: physicochemical
In short: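 Partition of compound between 1-octanol and aqueous phosphate buffer, pH 7.4; reported as distribution coefficient.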

[2] = biological target: T1, Mitogen-activated protein kinase 1 (Homo sapiens, UniProt P28482); test: Inhibition of MEK U911-activated ERK2 (unknown origin) using Erktide as substrate preincubated with enzyme for 20 mins prior to substrate addition by RapidFire Mass Spectrometry in presence of ATP at Km concentration
[3] = biological target: T1, Mitogen-activated protein kinase 1; test: Inhibition of MEK U911-activated ERK2 (unknown origin) using Erktide as substrate preincubated with enzyme for 20 mins prior to substrate addition by RapidFire Mass Spectrometry in presence of ATP at higher concentration
[4] = biological target: Dual specificity mitogen-activated protein kinase kinase 1 (Homo sapiens, UniProt Q02750); test: Inhibition of MEK1 (unknown origin) autophosphorylation incubated with enzyme for 20 mins prior to ATP addition by ADP Glo kinase assay in presence of ATP at Km concentration
[5] = biological target: T1, Mitogen-activated protein kinase 1; test: Inhibition of ERK2 in human A375 cells harboring B-RAF V600E mutant assessed as decrease in phospho-ERK2 level after 2 hrs by Cellomics ArrayScanTM VTI imaging analysis; type: cell-based, A-375
Hepatocyte = test: Intrinsic clearance in rat hepatocytes; type: ADME, cell-based
A-375 = test: Antiproliferative activity against human A375 cells harboring B-RAF V600E mutant after 72 hrs by Cellomics ArrayScanTM VTI imaging analysis; type: functional, cell-based; settings: A-375, 72 h
[6] = biological target: T2, Mitogen-activated protein kinase; ERK1/ERK2 (Homo sapiens, UniProt P27361+P28482); test: Inhibition of ERK1/2 in human A375 cells harboring B-RAF V600E mutant assessed as decrease in phospho-RSK level after 2 hrs by Cellomics ArrayScanTM VTI imaging analysis; type: cell-based; settings: a-375
[7] = Intrinsic clearance in human liver microsomes; type: ADME; settings: read-out: CLH
[8] = Solubility of the compound in aqueous phosphate buffer at 25 degC at pH 7.4 after 24 hrs; type: physicochemical
[9] = biological target: T1, Mitogen-activated protein kinase 1; test: Covalent binding to ERK2 (unknown origin) after 2 hrs by mass spectrometry
In short: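 ERK2 protein incubated with compound at 3-fold molar excess over protein, room temperature, 2 hours; sample diluted 10-fold and loaded immediately for intact-mass MS.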

Homo sapiens [10] = organism: Homo sapiens; test: Selectivity for ERK (unknown origin) over TRKA (unknown origin) at 1 uM
In short: (§1)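 Panel of 125 kinases screened with compound at 1 µM; kinases inhibited above 75% were recorded.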

Homo sapiens [11] = organism: Homo sapiens; test: Selectivity for ERK (unknown origin) over AUR-B (unknown origin) at 1 uM; in short: as §1
Homo sapiens [12] = organism: Homo sapiens; test: Selectivity for ERK (unknown origin) over FLT1 (unknown origin) at 1 uM; in short: as §1
Homo sapiens [13] = organism: Homo sapiens; test: Selectivity for ERK (unknown origin) over C-RAF (unknown origin) at 1 uM; in short: as §1
Homo sapiens [14] = organism: Homo sapiens; test: Selectivity for ERK (unknown origin) over AUR-C (unknown origin) at 1 uM; in short: as §1
Homo sapiens [15] = organism: Homo sapiens; test: Selectivity for ERK (unknown origin) over FAK (unknown origin) at 1 uM; in short: as §1
Homo sapiens [16] = organism: Homo sapiens; test: Selectivity for ERK (unknown origin) over AXL (unknown origin) at 1 uM; in short: as §1
Homo sapiens [17] = organism: Homo sapiens; test: Selectivity for ERK (unknown origin) over CDK1 (unknown origin) at 1 uM; in short: as §1
Homo sapiens [18] = organism: Homo sapiens; test: Selectivity for ERK (unknown origin) over CDK7 (unknown origin) at 1 uM; in short: as §1
Homo sapiens [19] = organism: Homo sapiens; test: Selectivity for ERK (unknown origin) over IR (unknown origin) at 1 uM; in short: as §1
Homo sapiens [20] = organism: Homo sapiens; test: Selectivity for ERK (unknown origin) over MET (unknown origin) at 1 uM; in short: as §1
Homo sapiens [21] = organism: Homo sapiens; test: Selectivity for ERK (unknown origin) over IGF-1R (unknown origin) at 1 uM; in short: as §1
Homo sapiens [22] = organism: Homo sapiens; test: Selectivity for ERK (unknown origin) over DYRK2 (unknown origin) at 1 uM; in short: as §1
Homo sapiens [23] = organism: Homo sapiens; test: Selectivity for ERK (unknown origin) over MEK1 (unknown origin) at 1 uM; in short: as §1
[24] = biological target: Mitogen-activated protein kinase 3 (Mus musculus) (UniProt Q63844); test: Binding affinity to ERK1 in mouse fibroblasts assessed as half-life
[25] = GSH reactivity assessed as half life
[26] = biological target: Mitogen-activated protein kinase 1 (Mus musculus) (UniProt P63085)
[27] = Stability in pH 7.4 buffer assessed as drug hydrolysis; type: physicochemical
In short: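 Compound held in pH 7.4 buffer alone at 37 °C, monitored over 11 hrs for hydrolysis.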

[28] = biological target: T2, Mitogen-activated protein kinase; ERK1/ERK2; settings: Calu-6, 500 nM
[29] = Stability to hydrolysis in pH 7.4 buffer measured over 11 hrs at 37 degC
[30] = AUC (0 to t) in mouse at 100 mg/kg, po; type: ADME, organism-based; settings: in vivo
[31] = Clearance in mouse hepatocytes measured per 10^6 cells; type: ADME, cell-based, Hepatocyte; settings: read-out: CLH
Homo sapiens [32] = organism: Homo sapiens; test: Selectivity for ERK (unknown origin) over SRC (unknown origin) at 1 uM; in short: as §1

Chain of Dual specificity mitogen-activated protein kinase kinase 1 (Q02750 whole entry): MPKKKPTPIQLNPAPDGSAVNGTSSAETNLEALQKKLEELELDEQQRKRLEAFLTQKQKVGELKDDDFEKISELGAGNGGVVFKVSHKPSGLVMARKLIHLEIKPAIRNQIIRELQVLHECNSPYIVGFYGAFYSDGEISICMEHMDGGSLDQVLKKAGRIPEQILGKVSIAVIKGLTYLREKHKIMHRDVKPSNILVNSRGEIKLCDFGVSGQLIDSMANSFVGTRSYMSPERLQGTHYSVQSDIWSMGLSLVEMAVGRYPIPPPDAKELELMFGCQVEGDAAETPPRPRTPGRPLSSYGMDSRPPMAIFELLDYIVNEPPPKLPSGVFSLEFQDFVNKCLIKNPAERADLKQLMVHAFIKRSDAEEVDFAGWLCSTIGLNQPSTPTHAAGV
Chain of Mitogen-activated protein kinase 1 (Mus musculus) (P63085 whole entry): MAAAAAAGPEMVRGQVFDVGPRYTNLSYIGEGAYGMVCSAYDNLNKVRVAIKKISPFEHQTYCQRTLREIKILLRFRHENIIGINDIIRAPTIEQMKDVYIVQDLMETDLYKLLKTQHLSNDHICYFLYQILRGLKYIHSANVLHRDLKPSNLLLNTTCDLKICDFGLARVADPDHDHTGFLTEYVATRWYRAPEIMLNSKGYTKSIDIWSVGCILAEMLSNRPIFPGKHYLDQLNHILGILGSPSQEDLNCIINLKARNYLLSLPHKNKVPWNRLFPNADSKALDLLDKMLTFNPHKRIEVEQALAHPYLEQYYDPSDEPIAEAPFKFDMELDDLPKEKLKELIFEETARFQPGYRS
Chain of Mitogen-activated protein kinase 3 (Mus musculus) (Q63844 whole entry): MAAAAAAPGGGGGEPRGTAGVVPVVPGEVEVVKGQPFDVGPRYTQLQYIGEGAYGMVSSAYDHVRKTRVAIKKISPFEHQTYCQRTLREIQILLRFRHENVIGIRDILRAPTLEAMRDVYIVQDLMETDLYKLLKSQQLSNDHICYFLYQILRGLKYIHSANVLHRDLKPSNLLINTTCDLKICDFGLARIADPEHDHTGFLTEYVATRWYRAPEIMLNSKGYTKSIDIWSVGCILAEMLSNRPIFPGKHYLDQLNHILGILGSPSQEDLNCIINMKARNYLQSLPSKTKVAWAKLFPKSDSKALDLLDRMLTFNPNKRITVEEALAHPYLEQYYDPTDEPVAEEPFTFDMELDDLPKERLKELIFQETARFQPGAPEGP

logD [1]	IC50 [2] [nM]	IC50 [3] [nM]	IC50 [4] [nM]	IC50 [5] [nM]	CLH (Hepatocyte) [µL/min/mg]	IC50 (A-375) [nM]	IC50 [6] [nM]	microsomal CLint [7] [µL/min/mg]	solubility at 24 h [8] [µM]	Selectivity ratio (Homo sapiens [13])	Selectivity ratio (Homo sapiens [23])	Compound	further results
2.1	39	47	260	66	33	240	280	19	990 (≈ 346 µg/mL)	–	–	C=CC(=O)Nc1ccccc1Nc1nc(Nc2ccnn2C)ncc1C	–
2.2	7.5	17	> 10000	120	–	1300	470	–	7 (≈ 2.1 µg/mL)	8	–	C=CS(=O)(=O)Nc1ccc2[nH]nc(-c3ccncc3)c2c1	Activity [9]: Active; Selectivity ratio (Homo sapiens [10]): 8; Selectivity ratio (Homo sapiens [11]): 8; Selectivity ratio (Homo sapiens [12]): 8; Selectivity ratio (Homo sapiens [14]): 8
3.8	44	340	> 10000	8700	–	1400	5100	–	15 (≈ 6.34 µg/mL)	–	–	CNC(=O)c1ccc(F)cc1Nc1cc(Nc2cc(C)nn2C)ncc1C(F)(F)F	Selectivity ratio (Homo sapiens [10]): 10; Selectivity ratio (Homo sapiens [11]): 10; Selectivity ratio (Homo sapiens [15]): 10; Selectivity ratio (Homo sapiens [16]): 10; Selectivity ratio (Homo sapiens [17]): 10; Selectivity ratio (Homo sapiens [18]): 10; Selectivity ratio (Homo sapiens [19]): 10; Selectivity ratio (Homo sapiens [20]): 10; Selectivity ratio (Homo sapiens [21]): 10; Selectivity ratio (Homo sapiens [14]): 10
0.9	85	90	> 10000	72	25	120	200	< 3	770 (≈ 320 µg/mL)	4	4	C=CC(=O)Nc1ccccc1Nc1nc(N[C@H]2CC[C@H](N(C)C)CC2)ncc1Cl	Selectivity ratio (Homo sapiens [12]): 4; Selectivity ratio (Homo sapiens [22]): 4
2.8	260	–	> 10000	7500	–	–	10000	–	290 (≈ 105 µg/mL)	–	–	CNC(=O)c1ccccc1Nc1cc(NC2CCOCC2)ncc1Cl	–
2.3	3.1	3	> 10000	6.7	> 250	41	28	13	150 (≈ 56.2 µg/mL)	2	2	C=CC(=O)Nc1cnccc1Nc1nc(NC2CCOCC2)ncc1Cl	T1/2 [24]: 120 h; T1/2 [25]: 0.7 h; T1/2 [26]: 54 h; Stability [27]: Stable; inhibition [28]: Active
1	370	220	> 10000	240	–	–	1100	–	760 (≈ 247 µg/mL)	2	2	C=CS(=O)(=O)N1CCc2cnc(NC3CCOCC3)nc2C1	Activity [9]: Active; Stability [29]: Stable; T1/2 [25]: 0.257 h; Stability [27]: Stable
–	9000	> 10000	–	10000	–	–	> 30000	–	–	–	–	CCS(=O)(=O)N1CCc2cnc(NC3CCOCC3)nc2C1	–
> 4	–	–	–	–	–	180	–	–	8.5 (≈ 3.68 µg/mL)	–	–	CC(C)Nc1cc(-c2c[nH]c(C(=O)N[C@H](CO)c3cccc(Cl)c3)c2)c(Cl)cn1 [ULIXERTINIB]	–
2.5	42	60	> 10000	120	270	680	400	24	40 (≈ 14.9 µg/mL)	2	2	C=CC(=O)Nc1ccccc1Nc1cc(NC2CCOCC2)ncc1Cl	–
–	280	1800	–	10000	–	> 30000	> 30000	–	–	–	–	CCS(=O)(=O)Nc1ccc2[nH]nc(-c3ccncc3)c2c1	–
1.6	74	110	4900	380	–	1400	1000	–	300 (≈ 91.3 µg/mL)	5	5	C=CS(=O)(=O)N1CCc2[nH]nc(-c3ccnc(C)c3)c2C1	Selectivity ratio (Homo sapiens [12]): 5
3.2	–	–	–	–	–	70	–	–	< 2.1	–	–	O=C(Nc1ccc2[nH]nc(-c3ccncc3)c2c1)[C@@H]1CCN(CC(=O)N2CCN(c3ccc(-c4ncccn4)cc3)CC2)C1	–
3.4	40	380	> 10000	2100	–	3400	2400	–	8.8 (≈ 3.63 µg/mL)	4	–	CNC(=O)c1ccc(F)cc1Nc1cc(NC2CCOCC2)ncc1C(F)(F)F	Selectivity ratio (Homo sapiens [15]): 4; Selectivity ratio (Homo sapiens [18]): 4; Selectivity ratio (Homo sapiens [20]): 4
–	480	4000	–	> 30000	–	6600	> 30000	–	–	–	–	CCC(=O)Nc1ccccc1Nc1nc(NC2CCOCC2)ncc1Cl	–
2.7	8.5	5.4	> 10000	19	200	57	69	67	46 (≈ 17.2 µg/mL)	4	–	C=CC(=O)Nc1ccccc1Nc1nc(NC2CCOCC2)ncc1Cl	Activity [9]: Active; Selectivity ratio (Homo sapiens [11]): 4; Selectivity ratio (Homo sapiens [12]): 4; Selectivity ratio (Homo sapiens [14]): 4; T1/2 [25]: 2.53 h; Stability [27]: Stable
2.4	9.9	13	120	48	120	91	120	42	520 (≈ 192 µg/mL)	7	7	C=CC(=O)Nc1ccccc1Nc1nc(Nc2ccnn2C)ncc1Cl	Selectivity ratio (Homo sapiens [11]): 7; Selectivity ratio (Homo sapiens [15]): 7; Selectivity ratio (Homo sapiens [12]): 7; Selectivity ratio (Homo sapiens [14]): 7
2.9	6.9	8.5	> 10000	22	270	53	65	38	59 (≈ 24 µg/mL)	6	6	C=CC(=O)Nc1ccccc1Nc1nc(NC2CCOCC2)ncc1C(F)(F)F	Selectivity ratio (Homo sapiens [11]): 6; AUC(0-t) [30]: 21 µM·h; Selectivity ratio (Homo sapiens [18]): 6; Selectivity ratio (Homo sapiens [14]): 6; hepatocyte CLint [31]: 143 µL/min/1e6 cells; Selectivity ratio (Homo sapiens [32]): 6
2	77	88	> 10000	170	59	470	740	13	170 (≈ 60.1 µg/mL)	2	2	C=CC(=O)Nc1ccccc1Nc1nc(NC2CCOCC2)ncc1C	–

Compound	logD [1]	IC50 [2] [nM]	IC50 [3] [nM]	IC50 [4] [nM]	IC50 [5] [nM]	CLH (Hepatocyte) [µL/min/mg]	IC50 (A-375) [nM]	IC50 [6] [nM]	microsomal CLint [7] [µL/min/mg]	solubility at 24 h [8] [µM]	Selectivity ratio (Homo sapiens [13])	Selectivity ratio (Homo sapiens [23])	further results
COc1cc(O)c2c(c1)/C=C/C[C@H](O)[C@@H](O)C(=O)/C=C/C[C@H](C)OC2=O	1.6	5100	3700	3400	1600	–	4100	5700	–	47 (≈ 17 µg/mL)	–	–	–
